Series [1] in a line: Hemolytic activity against New Zealand rabbit erythrocytes measured after 60 mins. The format is ADME, cell-based, Oryctolagus cuniculus, Erythrocyte. To be noted: read-out: HD50. Summed up: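 Nonheparinized rabbit blood; erythrocytes washed three times in PBS pH 7.4, 10% suspension; compounds from 10 mM DMSO stock diluted in PBS to 5-500 μM; 100 μL suspension plus 1 mL sample, 37 °C 60 min with periodic stirring; centrifuged, supernatant A540; distilled water = 100% hemolysis, PBS blank subtracted; triplicate; HD50 = concentration giving 50% maximal hemolysis.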

Series [2] concerns A549. In words: Cytotoxicity against human A549 cells after 48 hrs by MTT assay. The settings on record: A549, 48 h. The format is functional, cell-based.
For another series, the system named is MCF7. In words: Cytotoxicity against human MCF7 cells after 72 hrs by sulforhodamine B assay. The class given is functional, cell-based. The settings on record: for IC50: MCF7, 72 h.
The test system of the next series is KB. In words: Cytotoxicity against human KB cells after 72 hrs by sulforhodamine B assay. The class given is functional, cell-based.
A further series relates to MDA-MB-231. In words: Cytotoxicity against human MDA-MB-231 cells after 72 hrs by sulforhodamine B assay. The format is functional, cell-based. The settings on record: for IC50: MDA-MB-231, 72 h.
A short description of series [3]: (§1) Cytotoxicity against human KBVIN cells after 72 hrs by sulforhodamine B assay. The class given is functional, cell-based.
The subject of series [4] is A549. As to the kind of experiment: Cytotoxicity against human A549 cells after 72 hrs by sulforhodamine B assay. The format is functional, cell-based. To be noted: for IC50: A549, 72 h. For orientation: Sulforhodamine B stains cellular protein and so reports cell mass.
Series [5] concerns A549. In words: Cell cycle arrest in human A549 cells assessed as accumulation at G1-phase at 4 uM after 24 hrs by propidium iodide staining based flow cytometric analysis (reference value: 46.6%). The format is functional. In general terms: In flow cytometry, cells or beads pass a laser one at a time.
Series [6] has as its system A549. In words: Induction of apoptosis in human A549 cells assessed as reduction in procaspase-3 level at 2 to 8 uM by Western blot analysis. The class given is functional, cell-based. The essentials: (§2)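 A549 cells exposed 24 h; lysed in Tris-Cl pH 6.8/4% SDS/glycerol/β-mercaptoethanol/PMSF/aprotinin buffer, cleared 12000g 15 min 4 °C, protein by BCA; 10-15% SDS-PAGE, PVDF transfer, primary antibodies overnight 4 °C, HRP secondaries, ECL detection; Lam A as loading control.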
In general terms: A western blot detects proteins with antibodies after separation by electrophoresis.

Series [7] relates to A549. As to the kind of experiment: Induction of apoptosis in human A549 cells assessed as late apoptotic cells at 8 uM after 24 hrs by Annexin-V-FITC/propidium iodide staining based flow cytometric method (reference value: 2.97%). The class given is functional.
For another series, the species on record is Homo sapiens. The description is as §1. The format is functional, cell-based.
Series [8] has as its system A549. In words: Induction of apoptosis in human A549 cells assessed as reduction in procaspase-8 level at 2 to 8 uM by Western blot analysis. The class given is functional, cell-based. The essentials:
as §2

The test system of series [9] is A549. As to the kind of experiment: Induction of apoptosis in human A549 cells assessed as early apoptotic cells at 8 uM after 24 hrs by Annexin-V-FITC/propidium iodide staining based flow cytometric method (reference value: 1.43%). The class given is functional.
Series [10] concerns A549. As to the kind of experiment: Induction of apoptosis in human A549 cells assessed as early apoptotic cells at 4 uM after 24 hrs by Annexin-V-FITC/propidium iodide staining based flow cytometric method (reference value: 1.43%). The class given is functional.
For series [11], the system named is A549. In words: Cell cycle arrest in human A549 cells assessed as accumulation at G1-phase at 2 uM after 24 hrs by propidium iodide staining based flow cytometric analysis (reference value: 46.6%). The class given is functional.
The test system of series [12] is A549. As to the kind of experiment: Induction of apoptosis in human A549 cells assessed as reduction in procaspase-9 level at 2 to 8 uM by Western blot analysis. The class given is functional, cell-based. Summed up: as §2
Series [13] has as its system A549. In words: Induction of apoptosis in human A549 cells assessed as late apoptotic cells at 4 uM after 24 hrs by Annexin-V-FITC/propidium iodide staining based flow cytometric method (reference value: 2.97%). The format is functional.
The subject of series [14] is A549. As to the kind of experiment: Cell cycle arrest in human A549 cells assessed as accumulation at G1-phase at 8 uM after 24 hrs by propidium iodide staining based flow cytometric analysis (reference value: 46.6%). The class given is functional.
The subject of series [15] is A549. In words: Induction of apoptosis in human A549 cells assessed as increase in cleaved PARP level at 2 to 8 uM by Western blot analysis. The format is functional, cell-based. The essentials: as §2
Series [16] has as its system A549. As to the kind of experiment: Induction of apoptosis in human A549 cells assessed as late apoptotic cells at 2 uM after 24 hrs by Annexin-V-FITC/propidium iodide staining based flow cytometric method (reference value: 2.97%). The class given is functional.
Series [17] concerns A549. In words: Induction of apoptosis in human A549 cells assessed as early apoptotic cells at 2 uM after 24 hrs by Annexin-V-FITC/propidium iodide staining based flow cytometric method (reference value: 1.43%). The format is functional.

Activity calls are given as the source filed them. The rule behind the calls is not given here.

A word on the IC50: it is the concentration needed to halve the response being measured. High values mean weaker potency, low ones greater potency. In the case of `C[C@@H]1O[C@@H](O[C@H]2[C@H](O[C@H]3CC[C@@]4(C)[C@@H](CC[C@]5(C)[C@@H]4CC(=O)[C@]46OC(=O)[C@@]7(CCC(C)(C)C[C@H]74)CC[C@@]56C)[C@]3(C)CO)OC[C@H](O[C@@H]3O[C@H](CO)[C@@H](O)[C@H](O)[C@H]3O)[C@@H]2O)[C@H](O)[C@H](O)[C@H]1O`, in [1], the HC50 at 1 h is 290 µM. Besides, the IC50 in the series on A549 [2] is over 10 µM.

As for `CC1(C)CC[C@]2(C(=O)NCC(=O)O)CC[C@]3(C)C(=CC[C@@H]4[C@@]5(C)CC[C@H](O)[C@@](C)(CO)[C@@H]5CC[C@]43C)[C@@H]2C1`, the IC50 (in the series on MCF7; in the series with KB; in the series with MDA-MB-231; in series [3]; in the series with A549 [4]) was over 10 µM each time.

In the series on A549 [2], `C[C@@H]1O[C@@H](O[C@H]2[C@H](O[C@H]3CC[C@@]4(C)[C@@H](CC[C@]5(C)[C@@H]4C(=O)C=C4[C@@H]6CC(C)(C)CC[C@]6(C(=O)NCC(=O)O)CC[C@]45C)[C@]3(C)CO)OC[C@H](O[C@@H]3O[C@H](CO)[C@@H](O)[C@H](O)[C@H]3O)[C@@H]2O)[C@H](O)[C@H](O)[C@H]1O` registered an IC50 of over 10 µM.

On to `CCOC(=O)CCCCCNC(=O)[C@]12CCC(C)(C)C[C@H]1C1=CC[C@@H]3[C@@]4(C)CC[C@H](OC(C)=O)[C@@](C)(COC(C)=O)[C@@H]4CC[C@@]3(C)[C@]1(C)CC2`, for which the IC50 with MCF7 was over 10 µM; with KB, 6.9 µM; in series [3], over 10 µM; with A549 [4], 5.1 µM.

Turning to `CC1(C)CC[C@]2(C(=O)O)CC[C@]3(C)C(=CC[C@@H]4[C@@]5(C)CC[C@H](O)[C@@](C)(CO)[C@@H]5CC[C@]43C)[C@@H]2C1` [HEDERAGENIN], the IC50 (in the series with MCF7; in the series on KB; in the series with MDA-MB-231; in [3]; in the series on A549 [4]) was over 10 µM in each case.

As to `CC(=O)OC[C@@]1(C)[C@@H]2CC[C@]3(C)[C@H](CC=C4[C@@H]5CC(C)(C)CC[C@]5(C(=O)O)CC[C@]43C)[C@@]2(C)CC[C@@H]1OC(C)=O`, the IC50 in the series on MCF7 was over 10 µM; in the series with KB it was 7.4 µM; in the series on MDA-MB-231 it was over 10 µM; in series [3], 8.5 µM; in the series with A549 [4], 6.2 µM.

For the molecule `CCOC(=O)CNC(=O)[C@]12CCC(C)(C)C[C@H]1C1=CC[C@@H]3[C@@]4(C)CC[C@H](OC(C)=O)[C@@](C)(COC(C)=O)[C@@H]4CC[C@@]3(C)[C@]1(C)CC2`, the IC50 was found to be 7.7 µM with MCF7; 4.2 µM in the series on KB; 5.5 µM in the series with MDA-MB-231; 4.9 µM in [3]; 4.6 µM in the series on A549 [4].

As to `CCOC(=O)CCCNC(=O)[C@]12CCC(C)(C)C[C@H]1C1=CC[C@@H]3[C@@]4(C)CC[C@H](OC(C)=O)[C@@](C)(COC(C)=O)[C@@H]4CC[C@@]3(C)[C@]1(C)CC2`, the Activity result in the series with MCF7 was “Dose-dependent effect”; in the series with KB, “Dose-dependent effect”; in the series on A549 [5], 61.1%; in the series with MDA-MB-231 it was “Dose-dependent effect”; in the series with A549 [7], 4.87%; in the series listed under Homo sapiens, “Dose-dependent effect”. The Activity with A549 [9] came to 30.3%; in the series on A549 [10], 26.5%; in the series with A549 [11] it was 53.4%; in the series with A549 [13], 4.4%; in the series on A549 [14] it was 68.4%; in the series on A549 [16], 3.8%. Further, the values for the Activity with A549 [17] and in the series on A549 [4] were 14.8% and “Dose-dependent effect”, respectively. In addition, the IC50 was 8.6 µM in the series with MCF7, 3.6 µM in the series on KB, 5.1 µM in series [3] and 2.8 µM with A549 [4]. Besides, the result in the series with A549 [6], with A549 [8], in the series on A549 [12] and with A549 [15] was Active. Besides, the HC50 at 1 h in series [1] is over 500 µM.

On to `C[C@@H]1O[C@@H](O[C@H]2[C@H](O[C@H]3CC[C@@]4(C)[C@@H](CC[C@]5(C)[C@@H]4CC(=O)[C@@H]4[C@@H]6CC(C)(C)CC[C@]6(C(=O)O)CC[C@]45C)[C@]3(C)CO)OC[C@H](O[C@@H]3O[C@H](CO)[C@@H](O)[C@H](O)[C@H]3O)[C@@H]2O)[C@H](O)[C@H](O)[C@H]1O`, for which the HC50 at 1 h in series [1] is 73.1 µM. The IC50 in the series on A549 [2] was over 10 µM.

Regarding `C[C@@H]1O[C@@H](O[C@H]2[C@H](O[C@H]3CC[C@@]4(C)[C@@H](CC[C@]5(C)[C@@H]4C[C@H](O)[C@]46OC(=O)[C@@]7(CCC(C)(C)C[C@H]74)CC[C@]65C)[C@]3(C)CO)OC[C@H](O[C@@H]3O[C@H](CO)[C@@H](O)[C@H](O)[C@H]3O)[C@@H]2O)[C@H](O)[C@H](O)[C@H]1O`, the HC50 at 1 h in series [1] was determined as 308 µM. In addition, the IC50 with A549 [2] is over 10 µM.

`CC(=O)O[C@H]1C(=O)[C@@]2(C)[C@H]([C@H](OC(=O)c3ccccc3)[C@]3(O)C[C@H](OC(=O)[C@H](O)[C@@H](NC(=O)c4ccccc4)c4ccccc4)C(C)=C1C3(C)C)[C@]1(OC(C)=O)CO[C@@H]1C[C@@H]2O` [PACLITAXEL]: the IC50 in [3] came out at 1.86 µM.

Regarding `CC1(C)CC[C@]2(C(=O)NCCCCCC(=O)O)CC[C@]3(C)C(=CC[C@@H]4[C@@]5(C)CC[C@H](O)[C@@](C)(CO)[C@@H]5CC[C@]43C)[C@@H]2C1`, the IC50 (in the series on MCF7; in the series with KB; in the series with MDA-MB-231; in series [3]; in the series on A549 [4]) was over 10 µM each time.

As for `C[C@@H]1O[C@@H](O[C@H]2[C@H](O[C@H]3CC[C@@]4(C)[C@@H](CC[C@]5(C)[C@@H]4C(=O)C=C4[C@@H]6CC(C)(C)CC[C@]6(C(=O)O)CC[C@]45C)[C@]3(C)CO)OC[C@H](O[C@@H]3O[C@H](CO)[C@@H](O)[C@H](O)[C@H]3O)[C@@H]2O)[C@H](O)[C@H](O)[C@H]1O`, the HC50 at 1 h in series [1] was found to be 239 µM. Moreover, in the series with A549 [2], the IC50 is over 10 µM.

For the molecule `C[C@@H]1O[C@@H](O[C@H]2[C@H](O[C@H]3CC[C@@]4(C)[C@@H](CC[C@]5(C)[C@@H]4CC=C4[C@@H]6CC(C)(C)CC[C@]6(C(=O)O)CC[C@]45C)[C@]3(C)CO)OC[C@H](O[C@@H]3O[C@H](CO)[C@@H](O)[C@H](O)[C@H]3O)[C@@H]2O)[C@H](O)[C@H](O)[C@H]1O` [HEDERACOLCHISIDE A], 6 µM corresponded to half-maximal inhibition in the series with A549 [2] (IC50).

For the molecule `CC1(C)CC[C@]2(C(=O)NCCCC(=O)O)CC[C@]3(C)C(=CC[C@@H]4[C@@]5(C)CC[C@H](O)[C@@](C)(CO)[C@@H]5CC[C@]43C)[C@@H]2C1`, the IC50 (with MCF7; in the series on KB; in the series with MDA-MB-231; in series [3]; with A549 [4]) was over 10 µM throughout.

These data come from ChEMBL document CHEMBL4138167, “Cytotoxicity, Hemolytic Toxicity, and Mechanism of Action of Pulsatilla Saponin D and Its Synthetic Derivatives” (J Nat Prod, 2018).
